Screening data from PubChem BioAssay.
A1 inh = inhibitors of the anti-apoptotic protein A1, read as caspase activation; MEF A1-2A-BIM cells, Caspase-Glo 3/7 luminescence, 3 h; percent of clofoctol response, vehicle zero; caspase activation, % (no concentration beside the values); 0.066% of 330,000 active; AID 2462;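 active means over half of replicate activation scores above 10%, or exactly half above 10 with the replicate mean above 10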
MC4R antagonist = human MC4R antagonism in cAMP assay | 0.48% of 360,000 active | P32245 | inhibition, % at 6.5 µM | MC4R-expressing cells, MTII-stimulated cAMP, LANCE TR-FRET;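 active means inhibition above its plate's cutoff, the mean of tested wells on that plate plus 3 SD, cut at about 29% in these data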;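 further: 0% = Melanotan II alone and 100% = Melanotan II plus saturating MCL0020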
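System: U2OS cells stably expressing human melanocortin 4 receptor (MC4R). Reagent: Melanotan II challenge after compound preincubation. Doses: 6.5 µM. Times: 30-min compound, 1-h challenge, 1-h detection, room temperature. Measured by: TR-FRET with Eu-cAMP and labeled anti-cAMP, 671 nm. Replicates: singlicate.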
MC4R barr agon = activates human MC4R beta-arrestin recruitment; P32245; AID 540308; activation, % at 8.9 µM; 0.98% of 360,000 active; U2OS MC4R beta-arrestin complementation, luminescence; percent of melanotan II response, DMSO zero;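 active means activation above a per-plate cutoff, the mean activation of sample wells on that plate plus 3 SD, cut at about 8% in these data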
CHOP UPR activ = activators of apoptotic arm of unfolded protein response (CHOP); AID 449763; CHO-CHOP luciferase reporter, UPR activation, luminescence; percent of tunicamycin response over DMSO baseline; activation, % at 10 µM; 0.34% of 330,000 active;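 active means at 10 µM dose, activation of 40% or more, normalized to positive control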;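 further: 100% = tunicamycin at 10 µg/mL and 0% = DMSO alone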
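Material: CHO-CHOP cells, stable luciferase reporter of PERK-eIF2a-CHOP signalling; quantity: 500 reporter cells seeded per well; buffer or medium: F12 medium containing 10% fetal bovine serum; compound: one dose, 10 µM in 0.5% DMSO; incubation: 6 h compound treatment, 37 °C; measured by: Steady-Glo luciferase luminescence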
UPR XBP1 act = activators of adaptive arm of unfolded protein response (XBP1); CHO-XBP1 luciferase reporter, IRE1-XBP1 UPR activation, luminescence; percent of tunicamycin response, DMSO as zero; activation, % at 20 µM; 0.33% of 330,000 active; AID 463104;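 active means versus positive control, 20 µM dose yields 30% or more activation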;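 further: 100% = tunicamycin at 10 µg/mL and 0% = DMSO only wells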
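Test system: CHO-XBP1 luciferase reporter cells | Buffer or medium: Serum-containing F12 medium, 10% FBS | Schedule: 6 h compound exposure at 37 °C, 5% CO2 | Detection: Steady-Glo luciferase glow luminescence, 10 min after reagent addition | Read-out basis: Activation, % of tunicamycin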
cAMP nonselect = nonselective cAMP signaling inhibitor, MC4R antagonist counter-screen; shares compounds with MC4R antagonist; parental U2OS, forskolin cAMP, LANCE TR-FRET; inhibition, % at 6.5 µM; 26% of 1,600 active; AID 602193;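 active means mean inhibition over triplicates above the low-control well mean plus 3 SD, set per campaign, cut at about 13% in these data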;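 further: signal is single emission at 671 nm which falls as cellular cAMP rises; 0% = forskolin-stimulated wells and 100% = buffer without forskolin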
MC4R cAMP antag = human MC4R cAMP antagonism confirmation; shares compounds with MC4R antagonist; MC4R-expressing cells, MTII-stimulated cAMP, TR-FRET; inhibition, % at 6.5 µM; 27% of 1,600 active; in the data active means inhibition above about 29%;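 further: 0% = agonist stimulated wells alone and 100% = agonist stimulated wells plus saturating reference antagonist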
MC4R barr conf = human MC4R beta-arrestin agonism confirmation | shares compounds with MC4R barr agon | U2OS MC4R beta-arrestin recruitment, luminescence; scaled DMSO 0%, Melanotan II 100% | activation, % at 8.9 µM | 31% of 2,400 active | AID 602192;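 active means mean activation across replicates above the hit cutoff set in the earlier primary screen, cut at about 8% in these data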
MOR DOR agonist = OPRM1-OPRD1 heterodimer agonism counter-screen. shares compounds with MC4R barr agon. U2OS PathHunter beta-arrestin, beta-gal luminescence; percent of deltorphin B response, DMSO zero. activation, % at 9.2 µM. 5.8% of 2,400 active;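 active means mean activation across replicates exceeds the hit threshold derived in the earlier primary screen, cut at about 18% in these data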;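 further: 100% = deltorphin B at 0.9 µM final and 0% = DMSO alone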
Target sequence (P35372 whole entry, looked up): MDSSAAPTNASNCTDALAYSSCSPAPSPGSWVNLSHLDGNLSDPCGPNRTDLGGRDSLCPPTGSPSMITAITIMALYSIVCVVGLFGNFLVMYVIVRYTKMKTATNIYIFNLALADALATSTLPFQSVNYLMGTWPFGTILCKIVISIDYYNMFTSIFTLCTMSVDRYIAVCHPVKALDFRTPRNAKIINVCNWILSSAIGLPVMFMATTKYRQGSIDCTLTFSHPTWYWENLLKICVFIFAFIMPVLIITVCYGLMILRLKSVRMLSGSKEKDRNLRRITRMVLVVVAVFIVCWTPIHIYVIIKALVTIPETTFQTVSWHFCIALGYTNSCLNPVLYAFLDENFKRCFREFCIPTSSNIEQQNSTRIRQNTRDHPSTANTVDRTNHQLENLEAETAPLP
Target sequence (P41143 whole entry, looked up): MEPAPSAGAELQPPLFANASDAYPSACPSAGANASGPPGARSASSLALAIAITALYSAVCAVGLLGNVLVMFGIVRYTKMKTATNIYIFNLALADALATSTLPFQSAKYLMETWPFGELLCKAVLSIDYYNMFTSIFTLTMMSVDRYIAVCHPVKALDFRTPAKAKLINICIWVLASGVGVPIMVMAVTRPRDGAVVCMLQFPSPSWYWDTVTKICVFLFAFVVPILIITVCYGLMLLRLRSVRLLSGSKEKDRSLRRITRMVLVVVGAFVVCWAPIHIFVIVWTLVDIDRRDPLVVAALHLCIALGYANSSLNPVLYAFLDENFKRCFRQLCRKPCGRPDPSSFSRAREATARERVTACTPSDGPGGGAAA
Active calls of the source: *; / = no result shown. The list is not random: actives were taken first. Their share in the collection is about 2%.

SMILES | A1 inh | MC4R antagonist | MC4R barr agon | CHOP UPR activ | UPR XBP1 act | MC4R barr conf | MOR DOR agonist | others
O=C(CNC(=S)NC(=O)c1cccc([N+](=O)[O-])c1)c1ccccc1 | 0 | 5 | 11* | 1 | 2 | -1 | 2
Cc1ccc(C(=O)OCn2ncc(Cl)c(Cl)c2=O)cc1 | 0 | -2 | 0 | -11 | -7 | / | /
Cc1cccc(Oc2nccc(C(F)(F)F)c2C(=O)Nc2ccc(F)cc2F)c1 | 0 | -10 | 20* | 1 | -5 | 0 | 5
O=S(=O)(/N=C(\c1ccc(F)cc1)N1CCOCC1)c1ccccc1 | / | 13 | 0 | / | / | / | /
O=C(Nc1ccc(N2CCN(Cc3ccccc3F)CC2)cc1)c1ccccc1[N+](=O)[O-] | 1 | -10 | 1 | -1 | 3 | / | /
O=c1[nH]c2cc(C(F)(F)F)ccc2n1-c1cc(C(F)(F)F)ccc1O | 1 | -7 | 10* | 1 | 1 | 1 | 10
C=C1CCc2c([nH]c3ccc(OCC(C)C)cc23)C1=O | 5 | 45* | 14* | -5 | -3 | 13* | 12 | cAMP nonselect=12;MC4R cAMP antag=32*
NC(=O)c1cc2cc(Cc3ccccc3Cl)ccc2oc1=O | 0 | -6 | 11* | 1 | -2 | -2 | 6
c1ccc(COC2CCCN(Cc3nc(Cc4ccccc4)no3)C2)cc1 (centres undefined) | 0 | 5 | 9.9* | -1 | -3 | 1 | 4
O=C(Oc1ccc(NC(=O)c2cc3c(cc2Br)OCO3)cc1)c1ccccc1 | -3 | 5 | 14* | 0 | 6 | 6 | 6
O=S(=O)(Nc1ccc(-n2cccc2)cc1)c1ccc(Cl)cc1Cl | 0 | 3 | 11* | 1 | 2 | 7 | 6
COc1ccc(CN(C)C(=O)c2cc(S(=O)(=O)Nc3ccccc3F)ccc2C)c(OC)c1 | -1 | 11 | 12* | 3 | -6 | 1 | 2
COCCN(Cc1ccccc1)C(=O)c1cccc(S(=O)(=O)N2CCN(Cc3ccccc3)CC2)c1 | / | 4 | 0 | / | / | / | /
CN1C(=O)/C(=C/c2ccccc2OCc2ccccc2)NC1=S | 0 | -2 | -1 | 3 | 0 | / | /
NC(Cc1ccc(C(F)(F)F)cc1)c1csc(NC(=O)Nc2ccccc2Cl)n1 (centres undefined) | / | 8 | 15* | / | / | 19* | 9
COc1ccc(/C=N/NC(=O)c2nc(-c3ccccc3)cc(-c3ccccc3)n2)cc1OC | 1 | 11 | 19* | 13 | 8 | 2 | 4
CN1CCC2(CC1)N=C(c1ccc(F)cc1)C(=S)N2C(=O)c1ccc(C(C)(C)C)cc1 | 0 | 13 | 11* | 4 | 1 | 5 | 18
CC1(C(=O)NS(=O)(=O)c2cccc(OC(F)F)c2)CCN1C(=O)c1cccc(F)c1 (centres undefined) | / | 0 | 0 | / | / | / | /
O=C(N=Nc1c(O)n(Cc2ccccc2)c2ccccc12)c1cc2ccccc2cc1O | -5 | -6 | 16* | / | / | 19* | 16
COc1ccc2oc(=O)c(-c3csc(Nc4cccc(O)c4)n3)cc2c1 | 0 | 30* | 13* | 7 | 2 | 28* | 4 | cAMP nonselect=5;MC4R cAMP antag=2
CCOc1ccc(OCC)c(NC(=O)CN(c2ccc(OC)cc2)S(=O)(=O)c2c(C)noc2C)c1 | -1 | 7 | -2 | -1 | -5 | / | /
OCCN1CCN(c2ncnc3c2ncn3[C@H]2CN(Cc3cccs3)C[C@@H](CO)O2)CC1 | / | 4 | 0 | / | / | / | /
COc1ccccc1NC(=O)CSc1nccc(=O)[nH]1 | 1 | -4 | -2 | -1 | 2 | / | /
O=C(CCN1C(=O)/C(=C/c2cccs2)SC1=S)Nc1ccc(O)cc1 | 0 | -4 | 11* | 0 | 0 | 6 | 6
COC(=O)Cc1ccc(OC2(C)CCN(Cc3ccccc3OC(F)F)C2)cc1 (centres undefined) | / | 6 | -2 | / | / | / | /
SMILES | A1 inh | MC4R antagonist | MC4R barr agon | CHOP UPR activ | UPR XBP1 act | MC4R barr conf | MOR DOR agonist | others
CCc1nc2ccc(C(=O)N3CCN(C(=O)c4ccco4)CC3)cn2c1N(CCC(C)C)CCN(C)C | / | 6 | -1 | / | / | / | /
O=C(NCc1ccncc1)C1Cc2c(-c3ccccc3Oc3ccccc3)ccnc2O1 (centres undefined) | / | 1 | -1 | / | / | / | /
Cc1cn([C@H]2C[C@H](O)[C@@H](CNC(=O)[C@H](N)Cc3cn(COCc4ccccc4)cn3)O2)c(=O)[nH]c1=O | / | 4 | -1 | / | / | / | /
CCCc1c(C(=O)N/N=C/c2cccc3ccccc23)nnn1-c1nonc1N | 0 | 12 | 17* | -2 | 23 | 1 | 3
CNc1cnn(-c2ccccc2)c(=O)c1Cl | 0 | 3 | -1 | 2 | -1 | / | /
Cn1cc(CN2CCC(C(=O)NC(c3ccc(-c4ccccc4)cc3)c3cnccn3)CC2)c2ccccc21 (centres undefined) | / | 7 | 3 | / | / | / | /
O=C1c2cccc3cccc(c23)C(=O)N1CC1CCN(CC(O)COc2ccc3ccccc3c2)CC1 (centres undefined) | -1 | -3 | 55* | 0 | 2 | 22* | 16
Cc1ccc(NC(=O)Cn2c(O)c(N=NC(=O)c3cc4ccccc4cc3O)c3ccccc32)cc1 | 1 | 3 | 12* | / | / | 8 | 41*
O=C(Nc1ccccc1)Nc1nnc(CSCc2ccccc2Cl)s1 | 0 | 3 | 11* | 0 | -2 | 3 | 4
COc1ccc(Oc2ccc3c(C(F)(F)F)cc(C(F)(F)F)nc3n2)cc1 | 0 | -9 | 4 | -2 | 3 | / | /
O=C(Nc1nc(-c2ccc([N+](=O)[O-])cc2)cs1)c1c(F)cccc1F | 0 | 15 | 24* | 1 | -2 | 1 | 4
O=C(COc1ccc([N+](=O)[O-])cc1)Nc1ccc(NC(=O)c2ccccc2)cc1 | 0 | 11 | -3 | -1 | -3 | / | /
CCN1/C(=C/c2ccc3cc(C)ccc3[n+]2CC)Sc2ccccc21 | -1 | -34 | 0 | -7 | -5 | / | /
O=C(/C=C/c1ccc2c(c1)OCO2)N1CCN(c2ccc(Cl)cc2)CC1 | 0 | 29* | 13* | 1 | -3 | 2 | 4 | cAMP nonselect=-3;MC4R cAMP antag=-17
Cc1ccc(Oc2nc(-c3ccccc3)ncc2S(=O)(=O)c2ccc(C)cc2)cc1 | 0 | 1 | -3 | -2 | 1 | / | /
O=C(CSc1ncnc2c1oc1ccccc12)Nc1cccc(Cl)c1 | 1 | 10 | 13* | 2 | 1 | 0 | 5
Cc1c(Cl)cccc1N=c1c([N+](=O)[O-])nn(-c2ccccc2)n1O | 1 | 14 | 24* | 1 | -1 | 3 | 9
